# A selection: hits, their analogues and other compounds. The true share with any hit is near 3%.
# T cruzi repl: T. cruzi replication inhibition; T. cruzi beta-gal in NIH3T3, luminescence, 90 h; inhibition, % (no concentration beside the values); 1.4% of 300,000 active; AID 1885;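 active means mean inhibition across valid replicates above about 55%, limit read from the data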;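 further: signal also drops with host cell toxicity which is not excluded here; higher percent means less beta-gal luminescence so fewer parasites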
#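 Read-out: Parasite load inhibition, % | Test system: Mouse NIH/3T3 fibroblasts infected with β-gal-expressing T. cruzi Tulahuen C4 | Amount: 5,000 cells/well | Medium: DMEM, 2% fetal bovine serum | Signal: GalScreen β-gal luminescence, detergent lysis, 60 min | Timing: 3 h attach, ≥90 h co-culture | Also added: Tulahuen C4 trypomastigotes, 5000/well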
# AI-2 QS modul: Vibrio harveyi AI-2 quorum sensing modulation | Vibrio harveyi JMH597 AI-2 luminescence/OD600 ratio, 9 h; active compounds read low; strain lacks LuxN and CqsS sensors; 0 = neutral-control median | activity change, % at 7.5 µM | 0.4% of 300,000 active | AID 2094; in the data active means activity change below about -75%, passing the limit was not always enough;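 further: luminescence divided by OD600 gain over 9 h not by final OD600 alone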
# V-ATPase pH: yeast V-ATPase proton transport regulation by pHLuorin | S. cerevisiae, pHLuorin cytosolic pH fluorescence | response, % at 10 µM | 0.37% of 350,000 active; in the data active means response mostly above about 7.3%, no sharp cut-off; inactive means mostly below about 5.4%; further: actives read high
# CendR NRP1 mod: NRP-1/CendR interaction modulation; FAM-RPARPAR peptide binding to NRP-1, fluorescence polarization; 0.85% of 360,000 active; inhibition, % at 25 µM; AID 602438;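 active means inhibition or corrected inhibition above about 18%, plus a signal ratio from 0.5 to 1.5, limit read from the data, passing the limit was not always enough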
# Target sequence (O14786 whole entry, looked up): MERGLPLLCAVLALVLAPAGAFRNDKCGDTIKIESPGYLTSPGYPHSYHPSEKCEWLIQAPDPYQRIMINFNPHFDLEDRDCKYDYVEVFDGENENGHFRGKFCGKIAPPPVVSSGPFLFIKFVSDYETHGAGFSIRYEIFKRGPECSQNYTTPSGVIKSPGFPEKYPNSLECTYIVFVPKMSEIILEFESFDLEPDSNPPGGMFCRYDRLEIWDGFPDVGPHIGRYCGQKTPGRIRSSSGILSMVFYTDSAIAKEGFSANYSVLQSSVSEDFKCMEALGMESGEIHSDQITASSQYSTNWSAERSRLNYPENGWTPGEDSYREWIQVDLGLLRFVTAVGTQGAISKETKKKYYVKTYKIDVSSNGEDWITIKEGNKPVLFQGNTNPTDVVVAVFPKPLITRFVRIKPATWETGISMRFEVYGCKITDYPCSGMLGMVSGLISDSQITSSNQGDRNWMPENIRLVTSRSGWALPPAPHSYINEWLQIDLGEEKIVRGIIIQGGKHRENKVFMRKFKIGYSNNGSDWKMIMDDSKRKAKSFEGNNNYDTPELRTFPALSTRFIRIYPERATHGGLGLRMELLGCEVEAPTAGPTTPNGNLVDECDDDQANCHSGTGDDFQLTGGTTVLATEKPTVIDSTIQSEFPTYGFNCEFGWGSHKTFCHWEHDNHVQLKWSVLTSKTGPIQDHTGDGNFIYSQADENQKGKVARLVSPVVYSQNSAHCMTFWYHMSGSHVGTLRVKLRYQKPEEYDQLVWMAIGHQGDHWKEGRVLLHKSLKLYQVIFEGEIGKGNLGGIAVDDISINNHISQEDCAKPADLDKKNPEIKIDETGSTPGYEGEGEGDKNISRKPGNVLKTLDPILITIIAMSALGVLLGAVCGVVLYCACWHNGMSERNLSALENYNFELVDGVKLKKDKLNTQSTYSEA
# HIF act: HIF pathway transcriptional activation; U2OS HRE-luciferase reporter, luminescence; normalized: DMSO 0%, desferrioxamine 100%; activation, % at 7.5 µM (by protocol); 0.32% of 300,000 active;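 active means mean activation of at least 10% of the iron chelator positive control signal, with at least half of replicates also reaching 10%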
# Yeast superoxide: lowers age-related superoxide in aged yeast cells. superoxide response (% of plate mean), % at 10 µM. 0.18% of 330,000 active. S. cerevisiae aged cells, superoxide DHE fluorescence; active compounds read low;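 active means superoxide response under a set limit, about three screen SD below normal, cut at about 65% in these data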;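 further: yeast aged for seven days with compound at 30 °C before DHE staining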
# A number is an active result; – = inactive; · = no result given.
SMILES,T cruzi repl,AI-2 QS modul,V-ATPase pH,CendR NRP1 mod,HIF act,Yeast superoxide
Nc1cc(=O)n(Cc2ccccc2)c(=O)n1-c1ccc(Cl)cc1,–,–,–,36,–,–
Cc1ccc(S(=O)(=O)N2CCN(c3ccccn3)CC2)cc1,–,–,–,–,47.8,–
CC1CCCN(C(=O)Cn2c(-c3nonc3N)nc3ccccc32)C1 (stereo unspecified),–,–,–,–,–,–
CCCNCC1C(Oc2ccc(Cl)cc2Cl)C(=O)N1c1cccc(C)c1C (stereo unspecified),62,–,–,–,–,–
O=C(c1cccc(S(=O)(=O)N2CCOCC2)c1)N1CCN(c2ncccn2)CC1,·,·,–,–,·,·
O=C(CSc1cccc[n+]1[O-])c1cc2ccccc2o1,60.3,–,–,–,–,–
CN(C)C(=S)Nc1nc2ccccc2s1,56.5,–,–,–,–,·
Cc1nn(-c2ccccc2)c(N2CCCC2)c1/C=C1\N=C(c2ccccc2)OC1=O,–,–,–,76,–,–
Cc1ccc(/C=C/C(=O)c2ccccc(=O)c2O)cc1C,59,–,–,–,–,–
O=C(N/N=C/c1ccc(-c2ccc(Br)cc2)o1)c1ccc2c(c1)OCO2,74,–,–,–,–,–
C=CCn1c(SCc2ccc(F)cc2)nnc1-c1sc2nc(C)cc(C)c2c1N,63,–,–,–,–,–
CCOC(=O)c1c(C)[nH]c(C(=O)CSc2nnc(CC(C)c3ccccc3)o2)c1C (stereo unspecified),–,–,–,–,–,–
NC(=O)c1nsc(C(=O)N(c2ccc(F)cc2)C(C(=O)NC2CCCC2)c2ccncc2)c1N (stereo unspecified),–,–,–,–,–,–
COc1ccccc1CNCC(=O)NCc1ccc(C)cc1,–,–,–,–,–,–
CCCCC1CCC(C(=O)NC2CCS(=O)(=O)C2)CC1 (stereo unspecified),–,–,–,38.2,–,–
Cc1ccc(S(=O)(=O)N(CCC(=O)NCc2ccccc2F)c2ccccc2)cc1,·,·,–,–,·,–
COc1cc(/C=N\NC(=O)c2ccc(Cn3cc(Br)c([N+](=O)[O-])n3)o2)cc(OC)c1O,–,–,–,–,–,–
CCOC(=O)c1c(NC(=O)c2ccc(C)cc2)sc2c1CC(C)(C)NC2(C)C,–,–,·,·,–,–
COc1cc(NC(=O)c2cc(-c3ccccc3)on2)cc(OC)c1OC,–,–,–,–,–,–
O=[N+]([O-])c1ccc(Cc2ccc([N+](=O)[O-])cc2)cc1,·,·,–,–,·,·
C=CCOc1c(Cl)cc(CNc2ccc(C)c(Cl)c2)cc1OC,55,–,·,·,–,–
CCCCN(C(=O)c1ccc(N2CCCC2=O)cc1)c1c(N)n(CC(C)C)c(=O)[nH]c1=O,·,·,–,–,·,–
CC(=O)Nc1nc(S(=O)(=O)c2ccc(C)cc2)c(Cl)s1,–,–,–,–,–,–
COC(=O)C1=C(C)Nc2nnnn2C1c1cccnc1 (stereo unspecified),–,–,–,–,–,–
COc1cc([C@@H]2c3cc4c(cc3[C@H](O)[C@H]3COC(=O)[C@H]23)OCO4)cc(OC)c1OC,–,–,–,–,–,–
SMILES,T cruzi repl,AI-2 QS modul,V-ATPase pH,CendR NRP1 mod,HIF act,Yeast superoxide
Cc1cc(Cl)c(OCCCSc2nc(C)cc(=O)[nH]2)c(Br)c1,–,–,–,–,–,–
Cc1nn(C(C)C)c(C)c1CN1CCCC(C(=O)c2cccc(OC(C)C)c2)C1 (stereo unspecified),–,–,–,–,–,–
COc1ccccc1N(C)S(=O)(=O)c1ccc(C(=O)OCC(=O)Nc2ccc(C(N)=O)cc2)cc1,·,·,–,–,·,–
Cn1c(SCC(=O)N2c3ccccc3Sc3ccccc32)nc2ccccc21,59,–,–,–,–,–
Cc1ccc(S(=O)(=O)N(CCC(=O)Nc2ccc(OC(F)(F)F)cc2)c2ccccc2)cc1,–,–,–,39.6,–,–
Cc1ccc(NCCC(=O)c2cccc([N+](=O)[O-])c2)c(C)c1,–,–,–,–,–,–
Cc1ccc(OCC(O)CN2CCOCC2)cc1C (stereo unspecified),–,–,–,–,–,–
CN1OC[C@@H]2CN(Cc3cc(Cl)cc(Cl)c3)[C@H](c3cccc(Oc4ccccc4)c3)C[C@@H]21,·,·,–,–,·,·
CC(C)c1ccc(CN(C(=O)c2cccs2)C2CCS(=O)(=O)C2)cc1 (stereo unspecified),–,–,–,18,–,–
Cc1cc(NC(=O)c2ccc(S(=O)(=O)N(C)CC3CCCO3)cc2)no1 (stereo unspecified),–,–,–,–,–,–
CCOC(=O)c1sc(-c2ccc(F)cc2)cc1NC(=O)Nc1ccccc1OC,–,–,–,–,–,–
CN(C)CCCN(C(=O)c1ccc(S(=O)(=O)N2CCCCCC2)cc1)c1nc2ccc(F)cc2s1,–,–,–,–,–,–
CSc1cccc(NC(=O)c2ccco2)c1,–,–,–,21,–,–
Cc1cc(SCC(=O)N/N=C/c2ccc(O)c(O)c2O)c(C)cc1Br,–,–,–,–,36.2,–
CN(C)CCCN(C(=O)c1cc2ccccc2oc1=O)c1nc2c(F)cccc2s1,56,–,–,–,–,–
Clc1ccccc1-c1ccc2ncnc(NCc3ccc4c(c3)OCO4)c2c1,·,·,–,22.3,·,–
O=C(Oc1ccc2ccccc2c1)c1cncc(Br)c1,–,–,·,–,–,–
CC(C)n1ncc2c(C(=O)Nc3ccc(S(C)(=O)=O)cc3)cc(C3CC3)nc21,·,·,–,–,·,–
C[C@]12CC[C@@H]3c4ccc(O)cc4CC[C@H]3[C@@H]1CCC2=O,–,–,93,–,–,–
Cc1cc(C)nc(NC(=NCCc2c[nH]c3ccccc23)NC(=O)C(C)(C)C)n1,61,·,–,–,–,–

# Bioassay records (PubChem BioAssay)
